ChEMBL document CHEMBL3526154, “Metabolism, pharmacokinetics, tissue distribution, and stability studies of the prodrug analog of an anti-hepatitis B virus dinucleoside phosphorothioate” (Drug Metab Dispos, 2012)

How the values were obtained:
Assay type in all cases: ADME, organism-based
Conditions in all cases: in vivo; call rule not given here
Liver = experiment: Drug uptake in Sprague-Dawley rat liver at 10 mg/kg, po administered as single dose measured at 4 hrs post-dose by liquid scintillation counting analysis; parameters: dose 10 mg/kg, route oral
Method in brief: (§1)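 [35S]-labelled prodrug given once to rats, iv bolus via tail vein (25% PEG 400/75% saline) or oral gavage (0.05 M citric acid buffer, pH 2.5), 5 ml/kg. Rats euthanised at 1, 4 or 24 h. Liver, lung, kidney, heart, brain, spleen, tail and retro-orbital plasma were collected. Samples were homogenised and solubilised, and radioactivity was counted by liquid scintillation. Values are µg-equivalent/ml or g and % of dose.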

Lung = experiment: Drug uptake in Sprague-Dawley rat lung at 10 mg/kg, po administered as single dose measured at 4 hrs post-dose by liquid scintillation counting analysis; parameters: dose 10 mg/kg, route oral; method in brief: as §1
[1] = Drug excretion in female Sprague-Dawley rat feces at 10 mg/kg, po administered as single dose measured at 1 to 4 hrs post-dose by liquid scintillation counting analysis; parameters: dose 10 mg/kg, route oral
Method in brief: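 Single [³⁵S]-prodrug dose to rats, i.v. tail-vein bolus (PEG 400/saline vehicle) or oral gavage (citric acid buffer pH 2.5), 5 ml/kg. Urine and feces collected ~1, 4 and 24 h postdose. Radioactivity counted by liquid scintillation and expressed as % of administered dose. Mean and S.D. from nine rats per sex.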

Rattus norvegicus = experiment: Cmax in male Sprague-Dawley rat at 10 mg/kg, iv administered as bolus dose by liquid scintillation counting analysis; parameters: dose 10 mg/kg, route intravenous
Method in brief: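 Single dose of [³⁵S]-labelled prodrug to rats, i.v. tail-vein bolus in 25% PEG 400/75% saline or oral gavage in 0.05 M citric acid buffer pH 2.5, 5 ml/kg. Retro-orbital blood into EDTA at 1, 4 or 24 h; plasma by centrifugation. Radioactivity by liquid scintillation counting as µg-Eq/ml. Noncompartmental sparse-sampling analysis gives Cmax and AUC; nine rats per sex.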

CO[C@@H]1[C@H](OP(=O)(OC[C@H]2O[C@@H](n3cnc4c(N)ncnc43)C[C@@H]2O)[35S]COC(=O)OC(C)C)[C@@H](CO)O[C@H]1n1ccc(=O)[nH]c1=O (some centres undefined)
Drug uptake (Liver): Active | Drug uptake (Lung): Active | Drug excretion [1]: 0.08% | Cmax (Rattus norvegicus): 6.51 ugequiv/ml
